The results in this text go back to ChEMBL document CHEMBL1687940, “Quinazoline sulfonamides as dual binders of the proteins B-cell lymphoma 2 and B-cell lymphoma extra long with potent proapoptotic cell-based activity” (J Med Chem, 2011).

Test [1] deals with MEF. As to the kind of experiment: Cytotoxicity against mouse MEF cells expressing mcl-1 fl/fl after 24 hrs by Cell titer glo assay in presence of 10% serum. Type of test: functional, cell-based. Put shortly: (§1)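 Wild-type (mcl-1 fl/fl) or Mcl-1-deficient mouse embryonic fibroblasts kept in high-glucose DME with asparagine, 2-mercaptoethanol and 10% FCS. Exposed to compound 24 h in medium with 1% or 10% FCS. […] Means ± SEM of three independent experiments.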

The nature of test [2]: Cytotoxicity against human NCI-H146 after 48 hrs by MTS assay in presence of 10% human serum. Type of test: functional. The following applies: NCI-H146, 48 h. Put shortly:
(§2)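 Treated 48 h in medium with 10% human serum. Each concentration run in duplicate, at least three separate times. Viability read by MTS proliferation assay.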

Test [3] has as its system MEF. As to the kind of experiment: Cytotoxicity against mouse MEF cells expressing mcl-1 fl/fl after 24 hrs by Cell titer glo assay in presence of 10% fetal bovine serum. It is filed as functional, cell-based. In short, it runs like this: as §1
For test [4], the system named is MEF. The test can be described thus: Cytotoxicity against mouse mcl-1 deficient MEF cells after 24 hrs by Cell titer glo assay in presence of 10% serum. Type of test: functional, cell-based. In short, it runs like this: as §1
Test [5] deals with NCI-H889. As to the kind of experiment: Cytotoxicity against human NCI-H889 after 48 hrs by MTS assay in presence of 10% human serum. The settings on record: NCI-H889, 48 h. It is filed as functional, cell-based. In short, it runs like this: as §2
Test [6] concerns the target Apoptosis regulator Bcl-2 (Homo sapiens, UniProt P10415). As to the kind of experiment: Displacement of wild type mBimBH3 from human Bcl-2 by solution competition assay.
Test [7] addresses T1, Bcl-2-like protein 2 (Homo sapiens, UniProt Q92843).
T1 sequence (Q92843 whole entry): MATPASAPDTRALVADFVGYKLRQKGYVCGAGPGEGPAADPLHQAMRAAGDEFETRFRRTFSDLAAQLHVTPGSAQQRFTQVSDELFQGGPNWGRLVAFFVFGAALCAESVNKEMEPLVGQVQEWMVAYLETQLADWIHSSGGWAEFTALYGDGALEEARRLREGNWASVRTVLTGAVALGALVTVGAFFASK
As to the kind of experiment: Displacement of wild type mBimBH3 from human Bcl-w by solution competition assay.

Test [8] deals with MEF. As to the kind of experiment: Cytotoxicity against mouse mcl-1 deficient MEF cells after 24 hrs by Cell titer glo assay in presence of 10% fetal bovine serum. Type of test: functional, cell-based. Put shortly: as §1
The target in test [9] is Induced myeloid leukemia cell differentiation protein Mcl-1 (Homo sapiens, UniProt Q07820). The test can be described thus: Displacement of wild type mBimBH3 from Mcl-1 by solution competition assay.
Test [10] deals with MEF. As to the kind of experiment: Cytotoxicity against mouse MEF cells expressing mcl-1 fl/fl after 24 hrs by Cell titer glo assay in presence of 1% serum. It is filed as functional, cell-based. In short, it runs like this:
as §1

In test [11] the test system is MEF. The test can be described thus: Cytotoxicity against mouse mcl-1 deficient MEF cells after 24 hrs by Cell titer glo assay in presence of 1% serum. It is filed as functional, cell-based. Put shortly:
as §1

In test [12] the test system is NCI-H1963. As to the kind of experiment: Cytotoxicity against human NCI-H1963 after 48 hrs by MTS assay in presence of 10% human serum. Type of test: functional, cell-based. The following applies: NCI-H1963, 48 h. Put shortly:
as §2

Test [13] deals with T2, Bcl-2-like protein 1 (Homo sapiens, UniProt Q07817). The test can be described thus: Binding affinity to Bcl-Xl assessed as association rate constant by surface plasmon resonance assay. In short, it runs like this:
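Biacore SPR direct binding. Anti-GST antibody amine-coupled to CM5 chip (~10000 RU); GST-Bcl-xL captured (~1200 RU), fresh protein each cycle. Compound series injected at 90 μL/min, 25 °C; association 95 s, dissociation 240 s. Phosphate/NaCl/EDTA/Tween buffer with 5% DMSO, pH 7.4. Double referencing and DMSO solvent correction; fit to one-to-one model with mass transport for k_a, k_d.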

In test [14] the target is T2, Bcl-2-like protein 1. As to the kind of experiment: Displacement of biotinylated Bim-BH3 from GST-tagged Bcl-Xl by AlphaScreen competitive assay. In short, it runs like this:
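Titration into a mix of GST-tagged Bcl-xL ΔC25 (0.6 nM final) and biotinylated Bim BH3-26 peptide (5.0 nM final), with anti-GST acceptor and streptavidin donor beads (15 μg/mL each). Protein–acceptor and peptide–donor pairs were preincubated 30 min, then added in turn, 4 h at room temperature. DMSO 1.0% final.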

The test system of test [15] is MEF. The test can be described thus: Cytotoxicity against mouse MEF cells expressing mcl-1 fl/fl at 10 uM after 24 hrs by Cell titer glo assay in presence of 10% fetal bovine serum. It is filed as functional, cell-based.

Activity calls are given as the source filed them. No cut-off for these calls is given here. Bounds are passed on as bounds.

T2 sequence (Q07817 whole entry): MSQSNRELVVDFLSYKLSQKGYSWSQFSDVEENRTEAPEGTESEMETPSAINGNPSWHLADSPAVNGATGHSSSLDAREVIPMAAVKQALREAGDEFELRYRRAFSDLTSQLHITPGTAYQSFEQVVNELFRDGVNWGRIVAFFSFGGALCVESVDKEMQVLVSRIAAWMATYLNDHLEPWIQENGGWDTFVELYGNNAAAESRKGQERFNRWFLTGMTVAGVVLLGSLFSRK
Induced myeloid leukemia cell differentiation protein Mcl-1, sequence (Q07820 whole entry): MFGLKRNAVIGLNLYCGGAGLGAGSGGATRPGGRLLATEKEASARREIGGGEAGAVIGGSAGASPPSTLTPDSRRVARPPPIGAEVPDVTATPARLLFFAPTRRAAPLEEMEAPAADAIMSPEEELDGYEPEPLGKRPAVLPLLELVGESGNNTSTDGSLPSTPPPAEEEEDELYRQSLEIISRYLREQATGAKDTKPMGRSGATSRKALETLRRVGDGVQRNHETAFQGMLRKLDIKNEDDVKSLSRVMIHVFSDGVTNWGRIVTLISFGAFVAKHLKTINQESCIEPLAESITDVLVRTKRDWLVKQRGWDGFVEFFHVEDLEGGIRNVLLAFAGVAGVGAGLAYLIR
Apoptosis regulator Bcl-2, sequence (P10415 whole entry): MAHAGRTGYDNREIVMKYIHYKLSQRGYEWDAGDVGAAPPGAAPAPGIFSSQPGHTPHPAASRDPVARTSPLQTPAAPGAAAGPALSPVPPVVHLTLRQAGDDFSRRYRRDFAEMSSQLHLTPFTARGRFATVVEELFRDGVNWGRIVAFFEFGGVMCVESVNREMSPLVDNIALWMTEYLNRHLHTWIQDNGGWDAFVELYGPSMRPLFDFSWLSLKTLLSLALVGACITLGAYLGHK

`CN(C)CC[C@H](CSc1ccccc1)Nc1ccc(S(=O)(=O)Nc2ncnc3cc(N4CCN(Cc5ccccc5-c5ccc(Cl)cc5)CC4)ccc23)cc1[N+](=O)[O-]`: the EC50 in test [1] was found to be 5820 nM; in [2], 610 nM; in test [3], 5800 nM; in [4], 110 nM; in test [5], 210 nM; in [8], 110 nM. Further, the EC50 in test [10] was determined as 1680 nM; in [11], 40 nM; in test [12] it was 170 nM. Besides, the IC50 is 8.7 nM in [6], 440 nM in test [7] and over 1000 nM in test [9]. Also, the Ka in test [13] amounted to 1.9 ×10⁵ /M/s.
With `CC1(C)CCC(c2ccc(Cl)cc2)=C(CN2CCN(c3ccc4c(NS(=O)(=O)c5ccc(N[C@H](CCN6CCOCC6)CSc6ccccc6)c([N+](=O)[O-])c5)ncnc4c3)CC2)C1`, the EC50 in [1] was over 10000 nM; in test [4], 222 nM; in [10] it was over 10000 nM; in [11] it was 38 nM. Further, the IC50 is 21 nM in [6], over 1000 nM in test [7] and over 1000 nM in [9].
For `CN(C)CC[C@H](CSc1ccccc1)Nc1ccc(S(=O)(=O)Nc2ncnc3cc(N4CCN(CC5=C(c6ccc(Cl)cc6)CCC(C)(C)C5)CC4)ccc23)cc1S(=O)(=O)C(F)(F)F`, the EC50 stood at 5460 nM in test [1], 37.2 nM in test [4], 2650 nM in test [10] and 11.6 nM in test [11]. Moreover, the IC50 in test [6] is 5 nM; in [7], 275 nM; in test [9] it was over 1000 nM.
Consider `CN(C)CC[C@H](CSc1ccccc1)Nc1ccc(S(=O)(=O)Nc2ncnc3cc(N4CCN(Cc5ccccc5-c5ccc(Cl)cc5)CC4)ccc23)cc1S(=O)(=O)C(F)(F)F`, for which the IC50 in test [6] was 13 nM; in test [7], 245 nM; in [9], over 1000 nM.
In the case of `CC1(C)CCC(c2ccc(Cl)cc2)=C(CN2CCN(c3ccc4c(NS(=O)(=O)c5ccc(N[C@H](CCN6CCOCC6)CSc6ccccc6)c(S(=O)(=O)C(F)(F)F)c5)ncnc4c3)CC2)C1`, the half-maximal effective concentration (EC50) in [1] was over 10000 nM; in test [4] it was 328 nM; in test [10] it was over 10000 nM; in test [11], 37.2 nM. The figures for the IC50 in test [6], in test [7] and in test [9] were 84 nM, over 1000 nM and over 1000 nM, respectively.
On to `O=[N+]([O-])c1cc(S(=O)(=O)Nc2ncnc3cc(N4CCN(Cc5ccccc5-c5ccc(Cl)cc5)CC4)ccc23)ccc1N[C@H](CCN1CCOCC1)CSc1ccccc1`, for which the concentration for a half-maximal effect (EC50) in [1] was over 10000 nM; in test [2] it was 3700 nM; in test [4], 190 nM; in test [5], 1300 nM; in test [10], over 10000 nM; in test [11], 24.8 nM. Further, in test [12], the EC50 was found to be 1400 nM. The results for the IC50 in [6], in test [7] and in test [9] were 21 nM, over 1000 nM and over 1000 nM, respectively.
In the case of `CC1(C)CCC(c2ccc(Cl)cc2)=C(CN2CCN(c3ccc(C(=O)NS(=O)(=O)c4ccc(N[C@H](CCN5CCOCC5)CSc5ccccc5)c(S(=O)(=O)C(F)(F)F)c4)cc3)CC2)C1` [NAVITOCLAX], the EC50 in test [2] worked out at 80 nM; in [5], 120 nM; in test [12], 51 nM.
In test [14], `O=C(NS(=O)(=O)c1ccc(NCCSc2ccccc2)c([N+](=O)[O-])c1)c1ccc(-c2ccc(F)cc2)cc1` gave an IC50 of 1500 nM.
On to `CN(C)CC[C@H](CSc1ccccc1)Nc1ccc(S(=O)(=O)NC(=O)c2ccc(N3CCN(Cc4ccccc4-c4ccc(Cl)cc4)CC3)cc2)cc1[N+](=O)[O-]` [ABT 737], for which the 50% effective concentration (EC50) in [1] was over 10000 nM; in test [4], 51 nM; in test [8] it was 51 nM; in [10], over 10000 nM; in [11], 2.03 nM. Moreover, the outcome in test [15] was inactive. Further, the Ka in test [13] turned out to be 7.9 ×10⁵ /M/s.
On to `O=S(=O)(Nc1ncnc2cc(N3CCN(Cc4ccccc4-c4ccc(Cl)cc4)CC3)ccc12)c1ccc(N[C@H](CCN2CCOCC2)CSc2ccccc2)c(S(=O)(=O)C(F)(F)F)c1`, for which the EC50 is over 10000 nM in test [1]; 630 nM in [2]; 149 nM in test [4]; 820 nM in [5]; over 10000 nM in test [10]; 22.4 nM in test [11]. Besides, the EC50 in test [12] stood at 400 nM. In addition, the IC50 was 81 nM in [6], over 1000 nM in [7] and over 1000 nM in [9].
Regarding `CN(C)CC[C@H](CSc1ccccc1)Nc1ccc(S(=O)(=O)Nc2ncnc3cc(N4CCN(CC5=C(c6ccc(Cl)cc6)CCC(C)(C)C5)CC4)ccc23)cc1[N+](=O)[O-]`, the EC50 in test [1] was determined as 4300 nM; in test [4], 61 nM; in test [10], 1610 nM; in [11] it was 16 nM. In addition, the figures for the IC50 in test [6], in test [7] and in test [9] were 12 nM, 540 nM and over 1000 nM, respectively.
